In ChEMBL document CHEMBL1128256, “Synthesis, biological evaluation, and structure analysis of a series of new 1,5-anhydrohexitol nucleosides” (J Med Chem, 1995):
In brackets after ≈: the same amount, converted by molar mass.

Columns and labels:
HEL [1] = assay: Tested for the inhibitory concentration required to reduce TK+ Varicella-Zoster virus (TK+ VZV) strain YS plaque formation by 50%; type: functional, cell-based; settings: Homo sapiens
HEL [2] = assay: Tested for the inhibitory concentration required to reduce TK+ Varicella-Zoster virus (TK+ VZV) strain OKA plaque formation by 50%.; type: functional, cell-based; settings: Homo sapiens
E6SM [3] = assay: Tested for the minimum inhibitory concentration required to reduce herpes simplex virus type 2 (HSV-2) strain 196 induced cytopathogenicity by 50%.; type: functional; settings: Homo sapiens
In short: (§1)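 Inhibition of virus-induced cytopathogenicity in human embryonic skin-muscle (E6SM) fibroblasts seeded in 96-well trays. Viruses were HSV-1 (KOS, F, McIntyre), TK- HSV-1 B2006, TK-/TK+ HSV-1 clinical isolate VMW-1837 and HSV-2 (G, 196, Lyons). […] MCC is the lowest concentration giving microscopically detectable alteration of normal cell morphology; highest concentration tested was 400 µg/mL.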

E6SM [4] = assay: Tested for the minimum inhibitory concentration required to reduce vaccinia virus(VV) induced cytopathogenicity by 50%.; type: functional; settings: Homo sapiens
E6SM [5] = assay: Tested for the minimum inhibitory concentration required to reduce herpes simplex virus type 1 (HSV-1) strain KOS induced cytopathogenicity by 50%.; type: functional; settings: Homo sapiens; in short: as §1
E6SM [6] = assay: Tested for the minimum cytotoxic concentration required to cause a microscopically detectable alteration of normal cell morphology in human embryonic skin muscle (E6SM) fibroblast cell cultures.; type: functional; in short: as §1
E6SM [7] = assay: Tested for the minimum inhibitory concentration required to reduce herpes simplex virus type 1 (TK- / TK+ HSV-1) strain VMW-1837 induced cytopathogenicity by 50%.; type: functional; settings: Homo sapiens; in short: as §1
E6SM [8] = assay: Tested for the minimum inhibitory concentration required to reduce herpes simplex virus type 2 (HSV-2) strain Lyons induced cytopathogenicity by 50%.; type: functional; settings: Homo sapiens; in short: as §1
E6SM [9] = assay: Tested for the minimum inhibitory concentration required to reduce thymidine kinase deficient herpes simplex virus type 1 (TK- HSV-1) strain B2006 induced cytopathogenicity by 50%.; type: functional; settings: Homo sapiens; in short: as §1
HEL [10] = assay: Tested for the inhibitory concentration required to reduce cytomegalovirus (CMV) strain Davis plaque formation by 50%.; type: functional, cell-based; settings: Homo sapiens
In short: (§2)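 Virus plaque formation assay in human embryonic lung (HEL) cells seeded in 96-well trays. Targets were TK+ VZV (Oka, YS), TK- VZV (07/1, YS/R) and CMV (AD169, Davis). Value is the concentration that reduces plaque number by 50%. Cytotoxicity in HEL cells was taken as the concentration that reduces cell growth by 50%.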

HEL [11] = assay: Tested for the cytotoxic concentration, required to reduce cell growth by 50% in human embryonic lung (HEL) cells.; type: functional; in short: as §2
HEL [12] = assay: Tested for the inhibitory concentration required to reduce thymidine kinase deficient Varicella-Zoster virus (TK- VZV) strain YS/R plaque formation by 50%.; type: functional, cell-based; settings: Homo sapiens
HEL [13] = assay: Tested for the inhibitory concentration required to reduce cytomegalovirus (CMV) strain AD-169 plaque formation by 50%.; type: functional, cell-based; settings: Homo sapiens; in short: as §2
E6SM [14] = assay: Tested for the minimum inhibitory concentration required to reduce herpes simplex virus type 1 (HSV-1) strain McIntyre induced cytopathogenicity by 50%.; type: functional; settings: Homo sapiens; in short: as §1
E6SM [15] = assay: Tested for the minimum inhibitory concentration required to reduce vesicular stomatitis virus(VSV) induced cytopathogenicity by 50%; type: functional; settings: Homo sapiens
E6SM [16] = assay: Tested for the minimum inhibitory concentration required to reduce herpes simplex virus type 2 (HSV-2) strain G induced cytopathogenicity by 50%.; type: functional; settings: Homo sapiens; in short: as §1
E6SM [17] = assay: Tested for the minimum inhibitory concentration required to reduce herpes simplex virus type 1 (HSV-1) strain F induced cytopathogenicity by 50%.; type: functional; settings: Homo sapiens; in short: as §1
HEL [18] = assay: Tested for the inhibitory concentration required to reduce thymidine kinase plus Varicella-Zoster virus (TKplus VZV) strain OKA plaque formation by 50%.; type: functional, cell-based; settings: Homo sapiens; in short: as §2
HEL [19] = assay: Tested for the inhibitory concentration required to reduce thymidine kinase deficient Varicella-Zoster virus (TK- VZV) strain 07/1 plaque formation by 50%.; type: functional, cell-based; settings: Homo sapiens
E6SM [20] = assay: Tested for the minimum inhibitory concentration required to reduce thymidine kinase deficient herpes simplex virus type 1 (TK- / TK+ HSV-1) strain VMW-1837 induced cytopathogenicity by 50%.; type: functional; settings: Homo sapiens; in short: as §1
E6SM [21] = assay: Tested for the minimum inhibitory concentration required to reduce herpes simplex virus type 1 (TK+ / TK- HSV-1) strain VMW-1837 induced cytopathogenicity by 50%.; type: functional; settings: Homo sapiens; in short: as §1
Mus musculus = species on record: Mus musculus; assay: Inhibition constant assumed to reflect the affinity for the transport site in mouse erythrocytes; type: functional
In short: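 Thymidine influx competition in erythrocytes from male B6D2F1 mice, 10% hematocrit in buffered saline, room temperature. [methyl-3H]thymidine at 0.1, 0.2, 0.5 and 1 mM, alone or with inhibitor at 0.053–1.05 mM. Influx stopped after 3 s with NBMPR. Pellets extracted in 5% perchloric acid and counted by scintillation. Zero-time trapping subtracted. Duplicate samples. Ki from Dixon plot.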

Compound	IC50 (HEL [1])	IC50 (HEL [2])	MIC (E6SM [3])	MIC (E6SM [4])	MIC (E6SM [5])	MCC (E6SM [6])	MIC (E6SM [7])	MIC (E6SM [8])	MIC (E6SM [9])	IC50 (HEL [10])	CC50 (HEL [11])	IC50 (HEL [12])	IC50 (HEL [13])	MIC (E6SM [14])	MIC (E6SM [15])	MIC (E6SM [16])	MIC (E6SM [17])	IC50 (HEL [19])	other results
Nc1nc(=O)n(C2COC(CO)C(O)C2)cc1I (centres undefined)	> 40 µg/mL	> 40 µg/mL	20 µg/mL (≈ 54.5 µM)	150 µg/mL (≈ 409 µM)	2 µg/mL (≈ 5.45 µM)	> 400 µg/mL	70 µg/mL (≈ 191 µM)	20 µg/mL (≈ 54.5 µM)	300 µg/mL (≈ 817 µM)	> 40 µg/mL	> 50 µg/mL	7.6 µg/mL (≈ 20.7 µM)	> 40 µg/mL	2 µg/mL (≈ 5.45 µM)	> 400 µg/mL	7 µg/mL (≈ 19.1 µM)	0.7 µg/mL (≈ 1.91 µM)	–	–
Nc1nc(=O)n(C2COC(CO)C(O)C2)cc1F (centres undefined)	3.5 µg/mL (≈ 13.5 µM)	–	–	0.2 µg/mL (≈ 0.771 µM)	0.2 µg/mL (≈ 0.771 µM)	> 400 µg/mL	–	–	0.07 µg/mL (≈ 0.27 µM)	0.5 µg/mL (≈ 1.93 µM)	2 µg/mL (≈ 7.71 µM)	7 µg/mL (≈ 27 µM)	0.9 µg/mL (≈ 3.47 µM)	–	> 200 µg/mL	2 µg/mL (≈ 7.71 µM)	–	5 µg/mL (≈ 19.3 µM)	IC50 (HEL [18]): 2.9 µg/mL; MIC (E6SM [20]): 2 µg/mL (≈ 7.71 µM)
O=c1[nH]c(=O)n(C2COC(CO)C(O)C2)cc1/C=C/Br (centres undefined)	1.4 µg/mL (≈ 4.03 µM)	1.4 µg/mL (≈ 4.03 µM)	70 µg/mL (≈ 202 µM)	–	0.4 µg/mL (≈ 1.15 µM)	> 400 µg/mL	70 µg/mL (≈ 202 µM)	70 µg/mL (≈ 202 µM)	> 100 µg/mL	23 µg/mL (≈ 66.3 µM)	50 µg/mL (≈ 144 µM)	40 µg/mL (≈ 115 µM)	> 10 µg/mL	0.4 µg/mL (≈ 1.15 µM)	–	150 µg/mL (≈ 432 µM)	2 µg/mL (≈ 5.76 µM)	20 µg/mL (≈ 57.6 µM)	–
O=c1[nH]c(=O)n(C2COC(CO)C(O)C2)cc1F (centres undefined)	> 40 µg/mL	40 µg/mL (≈ 154 µM)	> 400 µg/mL	–	> 400 µg/mL	> 400 µg/mL	–	> 400 µg/mL	> 400 µg/mL	> 40 µg/mL	> 50 µg/mL	40 µg/mL (≈ 154 µM)	> 40 µg/mL	> 400 µg/mL	–	> 400 µg/mL	> 400 µg/mL	> 40 µg/mL	MIC (E6SM [21]): 300 µg/mL (≈ 1150 µM)
Nc1nc(=O)n(C2COC(CO)C(O)C2)cc1Cl (centres undefined)	> 40 µg/mL	40 µg/mL (≈ 145 µM)	300 µg/mL (≈ 1090 µM)	–	300 µg/mL (≈ 1090 µM)	> 400 µg/mL	300 µg/mL (≈ 1090 µM)	300 µg/mL (≈ 1090 µM)	> 400 µg/mL	> 40 µg/mL	> 50 µg/mL	> 40 µg/mL	> 40 µg/mL	300 µg/mL (≈ 1090 µM)	–	300 µg/mL (≈ 1090 µM)	150 µg/mL (≈ 544 µM)	> 40 µg/mL	–
Nc1ncnc2c1ncn2C[C@@H](CO)OCP(=O)(O)O	–	–	0.07 µg/mL (≈ 0.231 µM)	0.7 µg/mL (≈ 2.31 µM)	0.2 µg/mL (≈ 0.66 µM)	> 400 µg/mL	1 µg/mL (≈ 3.3 µM)	0.1 µg/mL (≈ 0.33 µM)	1 µg/mL (≈ 3.3 µM)	–	–	–	–	2 µg/mL (≈ 6.6 µM)	> 400 µg/mL	0.02 µg/mL (≈ 0.066 µM)	0.2 µg/mL (≈ 0.66 µM)	–	–
CCc1cn(C2COC(CO)C(O)C2)c(=O)[nH]c1=O (centres undefined)	> 50 µg/mL	> 50 µg/mL	–	200 µg/mL (≈ 740 µM)	0.02 µg/mL (≈ 0.074 µM)	> 400 µg/mL	0.4 µg/mL (≈ 1.48 µM)	–	> 400 µg/mL	> 50 µg/mL	> 50 µg/mL	> 50 µg/mL	> 50 µg/mL	–	–	0.4 µg/mL (≈ 1.48 µM)	–	> 50 µg/mL	–
Nc1nc(N)c2ncn(C3COC(CO)C(O)C3)c2n1 (centres undefined)	2 µg/mL (≈ 7.14 µM)	1.2 µg/mL (≈ 4.28 µM)	–	7 µg/mL (≈ 25 µM)	0.2 µg/mL (≈ 0.714 µM)	> 400 µg/mL	0.7 µg/mL (≈ 2.5 µM)	–	7 µg/mL (≈ 25 µM)	0.8 µg/mL (≈ 2.85 µM)	25 µg/mL (≈ 89.2 µM)	5 µg/mL (≈ 17.8 µM)	2 µg/mL (≈ 7.14 µM)	–	> 200 µg/mL	0.7 µg/mL (≈ 2.5 µM)	–	2.4 µg/mL (≈ 8.56 µM)	–
O=c1[nH]c(=O)n(C2COC(CO)C(O)C2)cc1I (centres undefined)	> 100 µg/mL	> 100 µg/mL	0.7 µg/mL (≈ 1.9 µM)	200 µg/mL (≈ 543 µM)	0.02 µg/mL (≈ 0.0543 µM)	> 400 µg/mL	–	0.4 µg/mL (≈ 1.09 µM)	> 400 µg/mL	> 40 µg/mL	> 50 µg/mL	> 100 µg/mL	> 40 µg/mL	0.04 µg/mL (≈ 0.109 µM)	–	0.4 µg/mL (≈ 1.09 µM)	0.01 µg/mL (≈ 0.0272 µM)	> 100 µg/mL	MIC (E6SM [20]): 4 µg/mL (≈ 10.9 µM)
Nc1nc2c(ncn2COCCO)c(=O)[nH]1 [ACYCLOVIR]	–	–	–	–	–	–	–	–	–	–	> 200 µg/mL	–	20 µg/mL (≈ 88.8 µM)	–	–	–	–	–	–
O=c1ccn([C@H]2C[C@H](O)[C@@H](CO)O2)c(=O)[nH]1 [DEOXYURIDINE]	–	–	–	–	–	–	–	–	–	–	–	–	–	–	–	–	–	–	Ki (Mus musculus): 110 µM
Nc1nc2c(ncn2COC(CO)CO)c(=O)[nH]1 [GANCICLOVIR]	0.072 µg/mL (≈ 0.282 µM)	0.02 µg/mL (≈ 0.0784 µM)	–	–	–	–	–	–	–	6.2 µg/mL (≈ 24.3 µM)	> 200 µg/mL	0.9 µg/mL (≈ 3.53 µM)	2.9 µg/mL (≈ 11.4 µM)	–	–	–	–	0.1 µg/mL (≈ 0.392 µM)	–
